Bioassay records from PubChem.
Rows were chosen to be rich in hits. Some 1.3% of all compounds tested hit in one or more screens of this group.
HNF4A DNA FP: change in binding of human HNF4 alpha to DNA | activity change, % at 10 µM | 0.3% of 360,000 active | HNF4a-FITC DNA binding, fluorescence polarization, 1 h | P41235 | AID 1224865; in the data active = activity change above about 30%, passing the limit was not always enough
aDG glyco act: increases alpha dystroglycan glycosylation. Pro5-aDG cells, alpha-DG glycosylation AlphaScreen (IIH6); 0% Pro5, 100% B10-LARGE cell signal. activation, % at 10 µM. 0.22% of 360,000 active;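 active = activation of at least 8% versus controls, or a plate z-score of at least 8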;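 note: Pro5 are CHO cells carrying HIG-tagged alpha-DG that lacks glycosylation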
TPT1 inh: C. albicans TPT1 enzyme inhibition; recombinant caTPT1, FP RNA substrate dephosphorylation; inhibition, % at 5 µM; 0.81% of 300,000 active; AID 1962;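 active = inhibition above the mean of all tested compounds plus 3 SD, set per screening campaign, cut at about 24% in these data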;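 note: plate controls were DMSO alone for no effect and ferristatin control at 100 nM for full effect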
CSN deneddyl inh: blocks human CSN-mediated cullin deneddylation | Q92905 | Purified CSN, SCF-Nedd8-OG deneddylation, fluorescence polarization | inhibition, % at 12.5 µM | 0.38% of 360,000 active | AID 651999;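 active = pattern-corrected inhibition above about 35%, with an unprinted fluorescence ratio check between 0.5 and 1.5, limit read from the data, passing the limit was not always enough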;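 note: 0% = enzyme with substrate and 100% = substrate without enzyme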
Target sequence (Q92905 whole entry, looked up, one chain of several): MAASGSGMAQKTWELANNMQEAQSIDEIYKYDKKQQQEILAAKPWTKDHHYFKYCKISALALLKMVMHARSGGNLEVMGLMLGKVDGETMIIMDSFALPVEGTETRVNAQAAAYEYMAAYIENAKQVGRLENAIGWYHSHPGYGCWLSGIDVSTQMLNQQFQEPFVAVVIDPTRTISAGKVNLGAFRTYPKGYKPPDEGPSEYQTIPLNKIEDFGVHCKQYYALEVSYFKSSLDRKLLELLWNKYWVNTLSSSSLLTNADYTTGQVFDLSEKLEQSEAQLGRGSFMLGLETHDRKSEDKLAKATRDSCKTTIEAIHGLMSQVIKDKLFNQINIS
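Material: human Csn5 produced in HEK293T cells; Input: enzyme 0.24 nM; Reagent: SCFSkp2-Nedd8OG substrate at 10 nM final; Dosing: 12.5 µM compound; Incubation: 90 min reaction at room temperature; Detection: fluorescence polarization of the substrate; Evaluation: % inhibition of substrate cleavage by Csn5; Control set: substrate-only high control, full reaction low control.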
Rpn11 inh: Rpn11 (human) deubiquitinase inhibition; O00487; human 26S proteasome, Ub4-pepOG fluorescence polarization; 20S core pre-blocked with epoxomicin; inhibition, % at 20 µM; 0.59% of 360,000 active; AID 588493;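 active = inhibition at 20 µM, scaled to each plate's controls, above about 33%, limit read from the data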
Target sequence (O00487 whole entry, looked up): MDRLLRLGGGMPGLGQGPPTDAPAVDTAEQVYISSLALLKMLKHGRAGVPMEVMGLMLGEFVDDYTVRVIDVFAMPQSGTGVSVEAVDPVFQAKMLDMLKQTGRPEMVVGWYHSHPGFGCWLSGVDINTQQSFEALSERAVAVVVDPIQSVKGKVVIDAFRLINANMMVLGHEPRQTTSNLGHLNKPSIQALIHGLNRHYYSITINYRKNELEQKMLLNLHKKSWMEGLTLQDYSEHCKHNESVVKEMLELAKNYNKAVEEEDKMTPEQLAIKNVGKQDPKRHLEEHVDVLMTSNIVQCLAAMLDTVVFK
Xi reactivation: X-chromosome reactivation activator; XiGFP mouse fibroblasts, % GFP-positive cells imaging, 3 d; cells co-treated with 5-aza-dC sensitizer; scaled so ellipticine positive control = 100%; activation, % at 7.58 µM; 0.055% of 360,000 active; AID 743238;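 active = mean normalized replicate activation at least 10% and every replicate at or above 10%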;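 note: 0% = median of on-plate neutral control wells and 100% = ellipticine 6 µM median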
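System: SV40-immortalized XiGFP fibroblast cells, line 68-5-11 / Incubation: 3-day compound exposure, then 15 min fixation at room temperature / Compound: single concentration per compound, delivered by pin transfer / Buffer or medium: DMEM plus 5-aza-dC sensitizer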
Rpn11 inh conf: confirmation of human proteasome Rpn11 inhibitors. AID 602318. 29% of 1,900 active. shares compounds with Rpn11 inh. inhibition, % at 20 µM. purified human 26S proteasome, Ub4-pepOG fluorescence polarization; proteasome pretreated with epoxomicin
MMP-2 inh: blocks human MMP-2, flagging nonselective RPN11 hits; shares compounds with Rpn11 inh; 4% of 1,900 active; inhibition, % at 20 µM; recombinant MMP-2, FRET peptide cleavage fluorescence;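 note: human MMP-2 activated beforehand with APMA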
Thrombin inh: blocks bovine thrombin, flagging nonselective RPN11 hits. shares compounds with Rpn11 inh. inhibition, % at 20 µM. 13% of 1,900 active. bovine thrombin cleavage of Ub4-pepOG, fluorescence polarization. AID 602333;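 active = mean inhibition at least 40% at 20 µM, or signal 3 deviations below plate average, so some actives read negative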;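 note: plate controls were thrombin with DMSO for no effect and buffer wells lacking thrombin for full effect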
* = called active by the depositor; i = inactive; · = no result given; + = active, no number. Cut-off read from the data, not from the text of the source, unless noted: active = inhibition above about 40%; inactive = the rest.

SMILES | HNF4A DNA FP | aDG glyco act | TPT1 inh | CSN deneddyl inh | Rpn11 inh | Xi reactivation | Rpn11 inh conf | MMP-2 inh | Thrombin inh
COc1ccc(Cc2c(C(C)(C)C)nc3ccc(Cl)cn23)c(C)c1 | 12 | 0 | · | 4 | 56* | 0 | 44* | -16 | 24
COc1ccc2c(c1)c(-c1csc(N)n1)c(C)n2C | 0 | 2 | -1 | 2 | 5 | 0 | · | · | ·
CC(C)(C)Nc1cccccc1=O | 9 | 0 | -4 | 2 | 103* | · | 3 | -14 | -1
Cc1c(C(=O)N2CCOCC2)sc(NC(=O)c2ccc3c(c2)OCO3)c1C#N | 5 | 0 | 4 | 10 | 41* | · | -4 | 5 | -17
Cc1ccc(-c2nnn3c2nc(NCCc2ccc(S(N)(=O)=O)cc2)c2ccccc23)cc1 | 9 | 0 | 2 | 36* | 57* | 0 | 46* | -137 | -8
Cc1ccc(CNC(=O)Cn2nnc(C(=O)Nc3cccc(C)c3C)c2N)cc1 | 1 | 0 | 0 | 4 | 6 | 0 | · | · | ·
COc1ccc(C2CC(c3cccs3)=NN2C(=O)COC(=O)c2cncc(Br)c2)cc1OC (stereo unspecified) | 4 | 0 | 4 | 11 | 43* | 0 | 22 | 63* | 4
O=C(O)c1ccccc1C=NNc1ccc([N+](=O)[O-])cn1 | 1 | 0 | · | 2 | 2 | 0 | · | · | ·
O=C(C[C@@H]1CC[C@@H](NC(=O)NC2CCCCC2)[C@@H](CO)O1)NCc1ccc(F)cc1 | · | · | · | · | · | 0 | · | · | ·
N#Cc1cnc(SCC(=O)NNC(=O)COc2cccc3ccccc23)nc1N | 13 | 0 | 51* | 1 | 45* | 1 | 9 | 2 | 0
CCCCNc1c(-c2ccc(OC)c(SC3CCCCC3)c2)nc2cnccn12 | 12 | 2 | 10 | 9 | 9 | · | · | · | ·
C[C@H](CO)N1C[C@H](C)[C@@H](CN(C)C(=O)CCN(C)C)OCc2ccccc2-c2ccccc2C1=O | · | · | · | · | · | 0 | · | · | ·
CCCCN=C1NN=C(c2cc3ccccc3o2)CS1 | 17 | 2 | 19 | 8 | 46* | 0 | 7 | 36 | -13
CO[C@@H]1CN(C)C(=O)c2cc(NS(=O)(=O)c3ccccc3)ccc2OC[C@H](C)N(C(=O)NC(C)C)C[C@@H]1C | · | · | · | · | · | 0 | · | · | ·
COc1ccc(-c2nn(-c3ccccc3)cc2/C=C2/SC(=S)N(CCC(=O)O)C2=O)cc1 | -3 | 0 | 8 | 17 | 17 | 0 | · | · | ·
Cc1ccc(S(=O)(=O)NCC2CCCO2)cc1 (stereo unspecified) | 2 | 0 | -2 | -3 | -1 | 0 | · | · | ·
CCc1ccc(-n2cccc2/C=C2/C(=N)N3C(=NC2=O)SN=C3S(C)(=O)=O)cc1 | 11 | 0 | 14 | 23 | 60* | 0 | 64* | 0 | 45*
Cc1ccc(NC(=O)c2ccccc2NC(=O)CCC(=O)O)cc1 | 1 | 0 | -1 | -6 | 2 | 0 | · | · | ·
Cc1nc(NC(=O)/C=C/c2ccccc2)sc1C(=O)Nc1ccccc1Cl | -3 | 0 | 1 | 9 | 40* | · | 38 | -41 | -17
COCCCNc1cc(C)nc2ccccc12 | -2 | 0 | 5 | -4 | -4 | · | · | · | ·
Cc1cccc(S(=O)(=O)N[C@@H]2CC[C@H](CCNC(=O)CCN3CCCCC3)O[C@H]2CO)c1 | · | · | · | · | · | 0 | · | · | ·
CCNc1nc(-c2cc(C)n(Cc3ccco3)c2C)cs1 | -8 | 0 | -5 | 27 | -22 | 0 | · | · | ·
O=C(N=NC(=O)c1ccco1)c1ccc2c(O)n(N3C(=O)c4ccccc4C3=O)c(O)c2c1 | 7 | 0 | -1 | -1 | 48* | 0 | -13 | 1 | -6
O=C(Cc1ccccn1)N[C@H]1CC[C@@H](CCn2cc(-c3cccnc3)nn2)O[C@@H]1CO | · | · | · | · | · | 0 | · | · | ·
O=C(Cc1cccs1)N1CCC(c2nc3c(nnn3Cc3ccccc3)c(=O)[nH]2)CC1 | 1 | 0 | 1 | 3 | 53* | · | -5 | -9 | -9
SMILES | HNF4A DNA FP | aDG glyco act | TPT1 inh | CSN deneddyl inh | Rpn11 inh | Xi reactivation | Rpn11 inh conf | MMP-2 inh | Thrombin inh
O=C1[C@@H]2Cc3c([nH]c4ccccc34)C(c3ccccc3)N2C(=O)CN1CCO (stereo partly specified) | 2 | 0 | 1 | 3 | 6 | 0 | · | · | ·
Cc1nc(N)sc1-c1csc(Nc2ccc(S(N)(=O)=O)cc2)n1 | 10 | 0 | · | 10 | 41* | 0 | 24 | 22 | -4
O=C(O)c1cn(C2CC2)c2cc(N3CCN(S(=O)(=O)c4ccc5c(c4)OCCO5)CC3)c(F)cc2c1=O | 3 | 0 | 1 | 1 | 102* | 0 | 16 | -10 | 14
CC1=NOC(=O)/C1=C/c1ccc(O)c(Cl)c1 | 3 | 0 | 3 | 1 | -2 | 0 | · | · | ·
O=c1[nH]c2ccc(Cl)cc2c(-c2ccccc2)c1SC(=S)N1CCOCC1 | -4 | 0 | -5 | 1 | 42* | · | 7 | 1 | -14
C=CC[n+]1c(-c2ccc(OCC)cc2)csc1NNC(=O)Nc1ccccc1 | -1 | 2 | 12 | 1 | 42* | · | -22 | 12 | -28
CCCC(=O)NC(c1cccs1)c1cc([N+](=O)[O-])c2cccnc2c1O (stereo unspecified) | 5 | 0 | -1 | 6 | 47* | 0 | 66* | 36 | -7
C[C@H](CO)N1C[C@H](C)[C@H](CN(C)S(C)(=O)=O)Oc2cc(C#CCN(C)C)ccc2S1(=O)=O | · | · | · | · | · | 0 | · | · | ·
COc1ccc(COc2ccsc2C(=O)Nc2ccc(Cl)c(Cl)c2)cc1 | 1 | 0 | 3 | -3 | 44* | · | 9 | -20 | -13
O=C(Nc1nc(-c2ccco2)c(-c2ccco2)s1)c1cnccn1 | · | · | -2 | · | · | 0 | · | · | ·
CN(C)C(=C(C#N)C#N)N1CCN(c2ccc(Cl)cc2)CC1 | 0 | 1 | -3 | -3 | 3 | 0 | · | · | ·
Cc1cccc(C)c1NC(=O)C(c1ccccc1)N1CCN(C)CC1 (stereo unspecified) | -1 | 0 | · | 0 | · | 0 | · | · | ·
COc1cccc(NC(=O)N(C)C[C@@H]2Oc3ncc(/C=C/c4ccccc4)cc3C(=O)N([C@H](C)CO)C[C@@H]2C)c1 | · | · | · | · | · | -1 | · | · | ·
